Out of some 220,000 compounds screened, about 630 (0.29%) were called active. This is one part of a sample in which actives are shown more often than they occur.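 The calls were made as follows: active = activation above its plate's cutoff, the mean activation of the plate's test wells plus 3 SD (cut at about 12% in these data); inactive = the rest.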
Molecular target: Mucolipin-3 (Homo sapiens) (UniProt Q8TDD5)
Test: human TRPML3 channel agonists, primary screen, cell-based, HEK293 TRPML3-YFP, Fluo-8 calcium fluorescence, 3 µM (AID 1448)
Details: at 3 µM, stronger effect = higher value, 100% = the carbachol control signal
Method in brief: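 Test system – HEK293 line with stable expression of human TRPML3-YFP channel · Control set – carbachol 87 µM final as high control (100%), DMSO as low control (0%) · Signal – Fluo-8 calcium dye fluorescence, ex 470-495, em 515-575 nm · Incubation – 1-h 37 °C dye load, 5-s basal, 120-s post-compound reads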

Chain of Mucolipin-3 (Homo sapiens) (Q8TDD5 whole entry, looked up): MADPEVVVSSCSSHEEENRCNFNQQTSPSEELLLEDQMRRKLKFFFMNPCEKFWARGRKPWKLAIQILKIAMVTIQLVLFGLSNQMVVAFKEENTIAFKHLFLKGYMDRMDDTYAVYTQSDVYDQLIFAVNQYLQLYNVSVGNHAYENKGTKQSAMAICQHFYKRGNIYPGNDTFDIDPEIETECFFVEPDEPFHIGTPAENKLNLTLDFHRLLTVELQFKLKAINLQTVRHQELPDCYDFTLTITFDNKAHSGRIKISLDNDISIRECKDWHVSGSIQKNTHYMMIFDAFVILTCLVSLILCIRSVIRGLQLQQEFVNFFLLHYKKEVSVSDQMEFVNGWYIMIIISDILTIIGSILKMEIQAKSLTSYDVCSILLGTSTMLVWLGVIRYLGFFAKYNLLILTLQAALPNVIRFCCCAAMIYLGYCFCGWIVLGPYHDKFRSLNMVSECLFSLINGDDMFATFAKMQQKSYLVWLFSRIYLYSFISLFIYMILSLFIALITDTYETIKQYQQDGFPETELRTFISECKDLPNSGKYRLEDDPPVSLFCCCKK

Structure (SMILES) | activation
COCCNC(=S)N1CCN(C)CC1 | 0.99% (inactive)
COc1cc2nc(CN(C)Cc3ccc(F)cc3)[nH]c(=O)c2cc1OC | 0.67% (inactive)
Cc1ccc(O)c(NC(=O)COc2cc(C)ccc2C)c1 | 0.83% (inactive)
CCS(=O)(=O)Nc1ccc(C2=NN(C(C)=O)C(c3cccs3)C2)cc1 (stereo not drawn) | 0.2% (inactive)
CC(C)N(C(=O)CSc1nc(COc2ccccc2)nc2ccccc12)C(C)C | -1.84% (inactive)
Nc1scc[n+]1Cc1cccc2cccnc12 | 0.56% (inactive)
COc1ccc(F)cc1S(=O)(=O)N1CCCCC1 | 0.95% (inactive)
CC1=C(C)CC2C(=O)N(c3cccc4ccccc34)C(=O)C2C1 (stereo not drawn) | 0.86% (inactive)
O=C(CSc1nnc2n1CCCN2)c1ccccc1 | 0.51% (inactive)
CCOc1ccc(Br)cc1S(=O)(=O)Nc1ccc(C(=O)OC(C)C(=O)N(C)c2ccccc2)cc1 (stereo not drawn) | 0.82% (inactive)
NS(=O)(=O)c1ccc(NC(=O)COC(=O)c2c3c(nc4ccccc24)/C(=C\c2ccc4c(c2)OCO4)CCC3)cc1 | 24% (active)
Cc1cccc(CSc2ccc(-c3cccs3)nn2)c1 | 0.19% (inactive)
CCCCN(CCCC)CC(O)Cn1c2ccccc2c(=O)c2ccccc21 (stereo not drawn) | 0.31% (inactive)
NS(=O)(=O)c1ccc(NC(=S)NNC(=O)c2cccs2)cc1 | -0.19% (inactive)
O=C(NC(Nc1nc2ccc([N+](=O)[O-])cc2s1)(C(F)(F)F)C(F)(F)F)c1ccccc1 | 13% (active)
Oc1ccc2ccc3cccc[n+]3c2c1 | 14.6% (active)
Cc1ccc(C(=O)N2CCN(S(=O)(=O)N3CCOCC3)CC2)cc1 | 0.24% (inactive)
O=S(=O)(Nc1ccccc1N1CCOCC1)c1ccc(Cl)s1 | 98.9% (active)
O=C(Cc1c(F)cccc1Cl)Nc1ncc([N+](=O)[O-])s1 | 10.9% (inactive)
CCOc1ccc(CN2CCN(Cc3ccc(C)o3)CC2CCO)cc1 (stereo not drawn) | 1.1% (inactive)

Structure (SMILES) | activation
NS(=O)(=O)c1ccc(NC(=O)COC(=O)c2ccc(Cl)nc2)cc1 | 0.29% (inactive)
O=C(CN1CCN(c2nc(-c3ccccc3)cs2)CC1)NCc1ccc2c(c1)OCO2 | 0.02% (inactive)
COc1ccc(N2C(=O)c3cccc4cccc(c34)C2=O)nn1 | -0.51% (inactive)
CCC(C(=O)Nc1ccc2c(c1)OCCO2)c1ccccc1 (stereo not drawn) | -0.06% (inactive)
O=[N+]([O-])c1cc(S(=O)(=O)Nc2cccc(Cl)c2)ccc1N=Nc1c(O)[nH]c2ccccc12 | 0.58% (inactive)
Cn1c2c(c(=O)n(C)c1=O)C(c1cccc(F)c1)C(C#N)=C(N)O2 (stereo not drawn) | 0.03% (inactive)
CCN(CC)S(=O)(=O)c1ccc(C)c(NC(=O)COc2ccc(Br)cc2Cl)c1 | 0.13% (inactive)
COc1cc(NC(=O)c2ccccc2NS(=O)(=O)c2ccc(Cl)s2)cc(OC)c1 | 12.1% (active)
CCCc1nnc(SCC(=O)N2C(C)CCCC2C)n1CC (stereo not drawn) | 20.2% (active)
CC(C)n1c(CN2CCN(Cc3ccccc3)CC2)nc2ccccc21 | 0.13% (inactive)
CCOc1ccc(S(=O)(=O)N2CCCCCC2)c2ccccc12 | 101% (active)
CCOCC(=O)Nc1ncc(S(=O)(=O)c2ccc([N+](=O)[O-])cc2)s1 | 2.38% (inactive)
COc1cc(-c2cc(C(=O)OCC(=O)Nc3ccc4c(c3)OCO4)c3ccccc3n2)cc(OC)c1OC | -0.31% (inactive)
CC1CCCC(C)N1C(=O)CN1CCN(c2nc(-c3ccc(F)cc3)cs2)CC1 (stereo not drawn) | 12.9% (active)
CCCCC(=O)NNC(=S)NC(=O)C(c1ccccc1)c1ccccc1 | 74.5% (active)
CCN1CCN(c2nc(Nc3cccc(F)c3)nc(N)c2[N+](=O)[O-])CC1 | 0.34% (inactive)
Cc1sc2nc(CC(N)=O)[nH]c(=O)c2c1-c1ccccc1 | 0.25% (inactive)
COc1ccc(N=C(C)c2sc3ccccc3c2O)cc1 | 2.16% (inactive)
C[C@@H](NC(=O)OC(C)(C)C)c1nnc(S(=O)(=O)Cc2ccccc2)o1 | 1.12% (inactive)
Cc1nnc(C)c2c(C)n(N)c(C)c12 | 0.94% (inactive)

Structure (SMILES) | activation
COc1ccc(NS(=O)(=O)c2ccc(Oc3c(C#N)cccc3C#N)cc2)cc1 | 4.31% (inactive)
COc1ccc(OCCCn2cccc2/C=C2/C(=N)N3OC(C)=CC3=NC2=O)cc1 | 1.97% (inactive)
CC(NC(=O)COC(=O)c1ccc2c(c1)OCO2)c1ccccc1 (stereo not drawn) | -0.07% (inactive)
Cc1nn(CC(=O)Nc2ccc3c(c2)OCO3)c(C)c1[N+](=O)[O-] | -0.67% (inactive)
NNC(=O)c1cccc(COCC(F)(F)C(F)F)c1 | 0.05% (inactive)
COc1cc(OC)c(-n2c(C)cc(C=O)c2C)cc1Cl | -0.32% (inactive)
Cc1ccccc1-n1nc(C)c2c1N=C1C(Cl)=CC(Cl)=CN1C2c1ccc(C(=O)O)cc1 (stereo not drawn) | 0.62% (inactive)
Cc1ccc(C2=N/C(=C\c3ccc(OS(=O)(=O)c4ccc(C)cc4)cc3)C(=O)O2)cc1 | 0.55% (inactive)
CCCCCCCCCCOC(=O)C[N+](C)(C)CC1CCCCC1O (stereo not drawn) | -0.99% (inactive)
O=C(NCCc1c[nH]c2ccccc12)C(=O)NCC1CCCO1 (stereo not drawn) | 0.08% (inactive)
COc1cccc(NC(=O)CN2CCN(c3nc(-c4cccc(OC)c4)cs3)CC2)c1 | 0.54% (inactive)
O=C(COC(=O)CC1CC2CCC1C2)NC(=O)NC1CCCC1 (stereo not drawn) | 0% (inactive)
O=C(Nc1ccc(S(=O)(=O)Nc2nccs2)cc1)c1cc(-c2ccncc2)nc2ccccc12 | 0.93% (inactive)
CCCC(=O)Nc1cccc(NC(=S)NC(=O)C(C)Oc2ccc(Cl)cc2Cl)c1 (stereo not drawn) | 0.1% (inactive)
C=CCNC(=O)COC(=O)CNC(=O)c1cc(Cl)cc([N+](=O)[O-])c1 | 0.51% (inactive)
CN(C)CCNC(CC(=O)Nc1ccc(Cl)c(Cl)c1)C(=O)O (stereo not drawn) | -0.13% (inactive)
CC(C)CN(CC(C)C)CC(O)CN(c1ccccc1)S(=O)(=O)c1ccccc1[N+](=O)[O-] (stereo not drawn) | -1.13% (inactive)
COc1cc(OC)cc(C(=O)N[C@H](C(=O)Nc2nc3ccccc3[nH]2)C(C)C)c1 | 0.87% (inactive)
